A selection: hits, their analogues and other compounds. The true share with any hit is near 2%.
TROY signal inh = TROY signaling inhibition. Q293 LMP1-TROYcd NF-kB luciferase reporter, 4 h. inhibition, % at 10 µM. actives 0.98% (n = 360,000). AID 1347056;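 active = compounds whose plate-normalised and pattern-corrected inhibition of the luciferase reporter signal at the single screening dose is 50% or more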
CaV13 FRET inh = Primary screen for inhibitors of IQ motif and Ca2+-dependent inactivation inhibitor domain binding in CACNA1D, Förster resonance energy transfer in living cells, … | inhibition, % at 12.3 µM | HEK cells, CFP/YFP FRET ICDI-IQ, plate reader, 10 min; percent FRET-ratio fall versus neutral wells | actives 0.098% (n = 340,000);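 active = mean replicate inhibition of at least 30% and at least 1% of replicates passing that level; inconclusive = only one of the two criteria is met; inactive = neither criterion is met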;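 note: 0% = median of the neutral control wells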
TWEAK-Fn14 inh = TWEAK-Fn14 signaling inhibition; TWEAK-stimulated Fn14 reporter cells, luciferase luminescence, 8 h; inhibition, % at 10 µM; actives 2% (n = 360,000); AID 1159606; in the data active = inhibition above about 50%
LGR2 inh = inhibitors of bursicon-induced Drosophila LGR2 receptor cAMP signaling | HEK293 LGR2, CRE-luciferase, bursicon-stimulated, 4 h | inhibition, % at 9.99 µM | actives 0.35% (n = 380,000);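 active = drop in luminescence signal, shown as inhibition above about 50% in the replicate tests, limit read from the data, passing the limit was not always enough; inconclusive = probably only some replicates passing the limit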;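 note: agonist challenge used bursicon conditioned medium at about half maximal strength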
XiGFP reactiv = X-chromosome reactivation activator | XiGFP mouse fibroblasts, % GFP-positive cells imaging, 3 d; cells co-treated with 5-aza-dC sensitizer; scaled so ellipticine positive control = 100% | AID 743238 | activation, % at 7.58 µM | actives 0.055% (n = 360,000);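 active = mean normalized replicate activation at least 10% and every replicate at or above 10%; inconclusive = only one of the two criteria met; inactive = mean below 10% and not all replicates reach 10%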;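 note: 0% = median of on-plate neutral control wells and 100% = ellipticine 6 µM median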
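Material: XiGFP fibroblasts, SV40-immortalized; Buffer or medium: DMEM containing 5-aza-dC; Compound dosing: single point; Times: 3 days compound exposure.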
An asterisk follows results filed as active; u = inconclusive; x = no result shown.

SMILES	TROY signal inh	CaV13 FRET inh	TWEAK-Fn14 inh	LGR2 inh	XiGFP reactiv
COCCn1c(C)c(C)c2c(NCCc3ccccc3)ncnc21	80*	-13	-59	35	0
O=C(c1ccccc1)N1CCC(c2nc(-c3ccc(S(=O)(=O)N4CCOCC4)cc3)no2)CC1	x	-5	62*	x	x
C[C@@H]1CCCCO[C@H](CN(C)C(=O)Nc2ccccc2)[C@@H](C)CN([C@H](C)CO)C(=O)c2cc(NC(=O)NC3CCCCC3)ccc2O1	x	x	x	19	0
COc1ccc(CN(C(=O)/C=C/C(=O)c2ccc(OC)cc2O)C(C(=O)NC2CCCCC2)c2ccncc2)cc1 (configuration not stated)	4	-6	2	13	0
C[C@@H]1CN([C@@H](C)CO)S(=O)(=O)c2ccc(C#CC3CC3)cc2O[C@H]1CN(C)Cc1ccc(F)cc1	x	x	x	7	18*
CCOc1cc(CNc2ccc3c(c2)OCCO3)cc(Br)c1OCC(N)=O	64*	x	88*	x	x
CC1=NN(c2ccccc2)C(c2ccco2)C1 (configuration not stated)	-6	-4	-11	10	0
CC(C)c1ccc(OCCCN2CCC(C(O)(c3ccccc3)c3ccccc3)CC2)cc1	x	-11	x	103*	0
CCCc1nnc(NC(=O)c2nc(S(=O)(=O)Cc3cccc(C)c3)ncc2Cl)s1	57*	-5	93*	-10	1
Cc1csc(NC(=O)c2cn3ccccc3n2)n1	62*	-4	91*	89*	0
O=c1[nH]c(C2CCN(S(=O)(=O)c3ccc4c(c3)OCCO4)CC2)nc2c1nnn2Cc1ccccc1F	-2	-8	-29	-2	0
Cc1ccc(C(=O)OC(C)C(=O)NC2CCCCC2)cc1S(=O)(=O)N1CCCCC1 (configuration not stated)	-7	-2	0	0	0
O=S(=O)(Nc1c(S(=O)(=O)c2ccccc2)c2nc3ccccc3nc2n1C1CCCCC1)c1ccccc1	64*	-3	98*	u	0
CCC(=O)N1C(C(=O)NCc2ccc(OC)cc2)CSC1c1ccc(OC)cc1 (configuration not stated)	5	45*	-6	10	0
COc1cccc(-c2ccc([C@@H]3[C@H](CO)N4C(=O)CN(C(=O)CN5CCOCC5)C[C@@H]34)cc2)c1	x	x	x	-3	0
COc1ccc(C(=O)Nc2nnc(SCC(=O)NC3CC3)s2)cc1	7	-3	54*	u	x
CCC(=O)N1C[C@H](C)[C@@H](OC)CN(C)C(=O)c2cc(NC(=O)CC(F)(F)F)ccc2OC[C@@H]1C	x	x	x	x	0
C#CC(=O)N(c1cc(OC)ccc1OC)C(C(=O)NC1CCCC1)c1cccs1 (configuration not stated)	13	x	47	x	x
C=C1C(=O)[C@]23C[C@H]1CC[C@H]2[C@]1(C)[C@@H](OC(C)=O)CC[C@@](C)(C(=O)OC)[C@H]1C[C@@H]3OC(C)=O	24	-6	85*	29	0
C[C@H]1CCCCO[C@@H](CN(C)C(=O)Nc2ccc(C(F)(F)F)cc2)[C@@H](C)CN([C@@H](C)CO)C(=O)c2cc(NC(=O)Nc3ccccc3)ccc2O1	x	x	x	-12	0
CC(=O)Nc1cccc(NC(=S)Nc2cccc3ccccc23)c1	3	x	-6	-67	0
O=C(Nc1ccc(F)cc1F)c1ccc2c(c1)OCCO2	-4	-4	4	-9	0
COc1ccc2c(c1)/C(=C\c1cccc(/C=C3/C(=O)Nc4ccc(OC)cc43)n1)C(=O)N2	31	-6	100*	74*	5
CC1(C)CC(=O)C=C(Nc2ccc3c(c2)OCCO3)C1	50	-7	70*	x	x
CCc1cc2c(=O)c(-c3cscn3)coc2c(CN(C)C)c1O	66*	x	-63	-12	x
SMILES	TROY signal inh	CaV13 FRET inh	TWEAK-Fn14 inh	LGR2 inh	XiGFP reactiv
COc1ccc(/C=N/NC(=S)Nc2ccccc2[N+](=O)[O-])cc1O	86*	-2	93*	38	0
C[C@H](CO)N1C[C@H](C)[C@@H](CN(C)C(=O)Cc2ccccc2)Oc2cc(C#CC3(O)CCCC3)ccc2S1(=O)=O	x	x	x	-10	0
Cc1ccc(NC(=O)C(C)N2C(=O)c3ccccc3C2=O)cc1S(=O)(=O)N1CCOCC1 (configuration not stated)	64*	5	17	12	0
COc1cc(/C=C2\SC(=S)N(N3CCOCC3)C2=O)ccc1O	54*	-14	-35	-14	x
COc1ccc(Br)cc1/C=C/C(=O)c1ccc(NC(C)=O)cc1	42	-2	84*	95*	0
Nc1c2ccccc2nc2ccccc12	-64	40*	-33	96*	1
CNc1ccc(/C=C2\CSc3ccccc3C2=O)cc1[N+](=O)[O-]	62*	3	83*	8	0
CN(C)CCN(C(=O)c1cc(Cl)sc1Cl)c1nc2ccc(F)cc2s1	-28	-5	-35	-23	0
CCS(=O)(=O)c1ccc(N=Nc2ccc(O)c3ncccc23)c(OC)c1	39	-5	65*	47	0
O=C(NC1CCCCC1)C(c1cccnc1)N(C(=O)CCl)c1ccc(F)cc1 (configuration not stated)	5	-5	42	0	0
CCC(=O)Nc1ccc2c(c1)OC[C@@H](C)N(C(=O)Cc1ccccn1)C[C@@H](C)[C@@H](OC)CN(C)C2=O	x	x	x	13	0
O=C(NNC(=S)NC1CCCCC1)c1sc2ccccc2c1Cl	76*	-18	10	-3	0
c1ccc(-c2cc(-c3nnc4n3N=C(c3ccc5ccccc5c3)CS4)[nH]n2)cc1	6	-7	68*	0	x
COc1ccc(N2CC(C(=O)Nc3ccc4c(c3)OCCO4)CC2=O)cc1 (configuration not stated)	-7	-3	42	22	0
C[C@H](CO)N1C[C@H](C)[C@H](CN(C)CC2CCOCC2)Oc2cc(C#CC3CC3)ccc2S1(=O)=O	x	x	x	4	0
COc1ccc(Cl)cc1-c1cc(C(=O)NCc2cc(C(F)(F)F)cc(C(F)(F)F)c2)[nH]n1	28	-9	2	3	0
COC(=O)c1cc(NC(=O)CN(C)Cc2ccccc2)cc(C(=O)OC)c1	14	-3	86*	0	0
CO[C@H](CN(C)C(=O)C1CCOCC1)[C@H](C)CN(C(=O)Nc1ccc(F)cc1)[C@@H](C)CO	x	x	x	4	0
CO[C@H]1CN(C)C(=O)c2ccc(NC(=O)NC(C)C)cc2OC[C@H](C)N(C(=O)CC2CC2)C[C@H]1C	x	x	x	2	0
C[C@@H]1CCCCO[C@H](CN(C)S(=O)(=O)c2cccs2)[C@@H](C)CN([C@H](C)CO)C(=O)c2cc(NS(=O)(=O)c3cn(C)cn3)ccc2O1	x	x	x	-1	0
CCOC(=O)CN(C(=O)CSc1nnc(-c2ccncc2)n1CCCN(C)C)c1ccccc1	-11	-5	0	x	x

From PubChem
